Experimental data: ChEMBL document CHEMBL3352274, “Oxadiazoles and thiadiazoles: novel α-glucosidase inhibitors” (Bioorg Med Chem, 2014); call rule not given here

Experiments:
[1] = Inhibition of alpha-glucosidase (unknown origin) using p-nitrophenyl-alpha-D-glucopyranoside substrate measured up to 30 mins by multiplate spectrophotometry; design: species or system Homo sapiens
In short: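 Enzyme 0.2 U/mL in phosphate buffered saline, preincubated with test compounds at various concentrations, 15 min, 37 °C. Assay in 0.1 M phosphate buffer pH 6.8 at 37 °C. Triplicate reactions, acarbose as standard. % inhibition = 100 − (OD test/OD control) × 100. IC50 by enzyme kinetics fitting.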

[2] = Non-competitive inhibition of alpha-glucosidase (unknown origin) by Lineweaver-Burk plot; design: species or system Homo sapiens
In short: (§1)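 Mode of inhibition from Lineweaver–Burk plots (1/rate vs 1/substrate concentration) at varying inhibitor concentrations, tracking Km and Vmax. Ki from secondary re-plots of Lineweaver–Burk slopes vs inhibitor concentration and from Dixon plots (1/rate vs inhibitor concentration). Each point mean of three experiments.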

[3] = (§2) Inhibition of snake venom phosphodiesterase 1 using bis(p-nitrophenyl) phosphate substrate after 30 mins by spectrophotometry; design: species or system Serpentes
In short: (§3)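 Assayed in 33 mM Tris–HCl buffer (pH 8.8) with 30 mM Mg-acetate as co-factor, 0.000742 U of enzyme and 0.33 mM substrate. After 30 min of incubation, activity was followed at 37 °C as p-nitrophenol release at 410 nm. Initial rates were taken as change in OD/min. All reactions were run in triplicate, with EDTA as positive control.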

Serpentes = experiment: as §2; design: concentration or dose not given beside the values; in short: as §3
3T3 = experiment: Cytotoxicity against […] 3T3 cells by MTT assay; conditions: Mus musculus, NIH3T3
[4] = biological target: Carbonic anhydrase 2 (Bos taurus) (UniProt P00921); experiment: Inhibition of carbonic anhydrase 2 (unknown origin) using 4-NPA substrate after 15 mins by spectrophotometry
[5] = Competitive inhibition of alpha-glucosidase (unknown origin) by Lineweaver-Burk plot; design: species or system Homo sapiens; in short: as §1

Structure (SMILES) | IC50 [1] | IC50 ([1]; read-out: IC50) | other results
O=C(CSc1nnc(SCC(=O)c2ccc(Cl)cc2)s1)c1ccc(Cl)cc1 | Not Active |  | 
O=C(CSc1nnc(-c2cccnc2)o1)c1ccc([N+](=O)[O-])cc1 | Not Active |  | 
O=C(CSc1nnc(SCC(=O)c2cccc(F)c2)s1)c1cccc(F)c1 |  | 24.6 µM | 
O=C(CSc1nnc(-c2cccnc2)o1)c1ccc(Br)cc1 | Not Active |  | 
COc1cccc(C(=O)CSc2nnc(-c3ccccc3)o2)c1 |  | 184 µM | 
O=C(CSc1nnc(-c2ccccc2)o1)c1cccc(F)c1 | Not Active |  | 
O=C(CSc1nnc(SCC(=O)c2ccc(Cl)c(Cl)c2)s1)c1ccc(Cl)c(Cl)c1 | Not Active |  | 
COc1ccccc1C(=O)CSc1nnc(SCC(=O)c2ccccc2OC)s1 |  | 94.3 µM | 
O=C(CSc1nnc(-c2cccnc2)o1)c1cc2ccccc2oc1=O | Not Active |  | 
O=C(CSc1nnc(SCC(=O)c2ccc(-c3ccccc3)cc2)s1)c1ccc(-c2ccccc2)cc1 |  | 51.8 µM | 
O=C(CSc1nnc(SCC(=O)c2ccc(Br)cc2)s1)c1ccc(Br)cc1 |  | 166 µM | 
O=C(CSc1nnc(-c2cccnc2)o1)c1cccc(F)c1 | Not Active |  | 
COc1ccccc1C(=O)CSc1nnc(-c2ccc(OCc3ccccc3)cc2)o1 |  | 11.8 µM | Ki [2]: 4.36 µM; IC50 [3]: Not Active; inhibition (Serpentes): 8.5%; IC50 (3T3): > 30 µM; IC50 [4]: Not Active; inhibition [4]: 33%
O=C(CSc1nnc(-c2ccccc2)o1)c1ccc(Br)cc1 | Not Active |  | 
COc1ccc(C(=O)CSc2nnc(-c3ccc(OCc4ccccc4)cc3)o2)cc1 | Not Active |  | 
O=C(CSc1nnc(-c2cccnc2)o1)c1cccc(O)c1 | Not Active |  | 
C[C@H]1O[C@H](O[C@H]2[C@H](O)[C@@H](O)[C@@H](O[C@H]3[C@H](O)[C@@H](O)C(O)O[C@@H]3CO)O[C@@H]2CO)[C@H](O)[C@@H](O)[C@@H]1N[C@H]1C=C(CO)[C@@H](O)[C@H](O)[C@H]1O (some centres undefined) [ACARBOSE] |  | 937 µM | Ki [5]: 890 µM
O=C(CSc1nnc(-c2ccc(OCc3ccccc3)cc2)o1)c1cccc(O)c1 |  | 17.9 µM | Ki [2]: 11.2 µM; IC50 [3]: Not Active; inhibition (Serpentes): 1.8%; IC50 (3T3): > 30 µM; IC50 [4]: Not Active; inhibition [4]: 48.2%
O=C(CSc1nnc(-c2ccc(Cl)cc2)o1)c1cccc(O)c1 |  | 24.1 µM | Ki [2]: 12 µM; IC50 [3]: Not Active; inhibition (Serpentes): 26%; IC50 (3T3): > 30 µM; IC50 [4]: Not Active; inhibition [4]: 9%
O=C(CSc1nnc(-c2cccnc2)o1)c1ccc(-c2ccccc2)cc1 |  | 125 µM | 
O=C(CSc1nnc(SCC(=O)c2ccc([N+](=O)[O-])cc2)s1)c1ccc([N+](=O)[O-])cc1 | Not Active |  | 
COc1ccc(C(=O)CSc2nnc(SCC(=O)c3ccc(OC)cc3)s2)cc1 | Not Active |  | 
O=C(CSc1nnc(SCC(=O)c2cccc(O)c2)s1)c1cccc(O)c1 |  | 20.4 µM | Ki [2]: 14.3 µM; IC50 [3]: Not Active; inhibition (Serpentes): 4.6%; IC50 (3T3): > 30 µM; IC50 [4]: Not Active; inhibition [4]: 42.9%
COc1ccc(C(=O)CSc2nnc(-c3ccccc3)o2)cc1 | Not Active |  | 
O=C(CSc1nnc(SCC(=O)c2ccccc2)s1)c1ccccc1 |  | 10.8 µM | Ki [5]: 6 µM; IC50 [3]: Not Active; inhibition (Serpentes): 12.3%; IC50 (3T3): > 30 µM; IC50 [4]: Not Active; inhibition [4]: 33.8%

The next lines start with results.

IC50 [1] | IC50 ([1]; read-out: IC50) | Structure (SMILES) | other results
Not Active |  | O=C(CSc1nnc(-c2cccnc2)o1)c1ccc(Cl)cc1 | 
Not Active |  | COc1cccc(C(=O)CSc2nnc(-c3ccc(Cl)cc3)o2)c1 | 
Not Active |  | O=C(CSc1nnc(-c2ccc(Cl)cc2)o1)c1cccc(Cl)c1 | 
Not Active |  | O=C(CSc1nnc(-c2ccc(Cl)cc2)o1)c1ccc(-c2ccccc2)cc1 | 
Not Active |  | O=C(CSc1nnc(-c2ccc(Cl)cc2)o1)c1cc2ccccc2oc1=O | 
 | 49.1 µM | O=C(CSc1nnc(-c2ccc(Cl)cc2)o1)c1cccc(F)c1 | 
Not Active |  | O=C(CSc1nnc(-c2ccccc2)o1)c1ccc(Cl)cc1 | 
 | 74.2 µM | O=C(CSc1nnc(-c2ccccc2)o1)c1ccc(Cl)c(Cl)c1 | 
Not Active |  | O=C(CSc1nnc(-c2ccccc2)o1)c1cccc(Cl)c1 | 
Not Active |  | COc1ccc(C(=O)CSc2nnc(-c3ccc(Cl)cc3)o2)cc1 | 
Not Active |  | O=C(CSc1nnc(-c2ccc(Cl)cc2)o1)c1ccc(Cl)cc1 | 
 | 81.6 µM | COc1ccccc1C(=O)CSc1nnc(-c2ccc(Cl)cc2)o1 | 
 | 112 µM | O=C(CSc1nnc(-c2ccccc2)o1)c1cccc(O)c1 | 
